Assay results reported in ChEMBL document CHEMBL1134370, “Pharmacophore analysis of the nuclear oxysterol receptor LXRalpha” (J Med Chem, 2001).

How the values were obtained:
[1] = biological target: T1, Oxysterols receptor LXR-alpha (Homo sapiens, UniProt Q13133); assay: Concentration required for half maximal activity was calculated in human nuclear oxysterol receptor liver X receptor-alpha in LiSA.
T1 sequence (Q13133 whole entry): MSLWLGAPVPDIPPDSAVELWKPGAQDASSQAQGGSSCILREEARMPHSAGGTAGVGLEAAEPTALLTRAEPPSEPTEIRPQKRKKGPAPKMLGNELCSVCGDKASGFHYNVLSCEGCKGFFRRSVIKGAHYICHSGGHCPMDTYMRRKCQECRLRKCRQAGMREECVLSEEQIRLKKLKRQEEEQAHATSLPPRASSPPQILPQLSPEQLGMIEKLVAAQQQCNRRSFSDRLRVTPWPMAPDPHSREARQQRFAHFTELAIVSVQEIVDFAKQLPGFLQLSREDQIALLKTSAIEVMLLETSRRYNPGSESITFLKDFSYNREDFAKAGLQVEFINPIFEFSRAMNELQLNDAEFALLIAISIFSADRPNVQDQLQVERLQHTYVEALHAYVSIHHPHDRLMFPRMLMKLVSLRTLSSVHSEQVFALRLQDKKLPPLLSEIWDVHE
Procedure, shortened: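 Human LXRα ligand-binding domain (aa 183-447) with His tag, expressed in E. coli, purified and biotinylated. Protein and biotinylated SRC1 peptide (aa 675-699) were pre-bound to streptavidin-APC and streptavidin-europium. The final mix (10 nM each) was read by TR-FRET at 665 nm after 2-4 h at room temperature. Compounds 1 nM-100 µM; EC50 from half-maximal fluorescence, n = 3, standard error.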

[2] = biological target: T2, Oxysterols receptor LXR-alpha (Homo sapiens) (UniProt Q13133); assay: Tested for its ability to activate Liver X receptor-alpha expressed as Relative efficacy determined by maximal increase in relative fluorescence in LiSA
T2 sequence (whole entry): T1 sequence (Q13133 whole entry)
Procedure, shortened: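 Human LXRα ligand-binding domain (aa 183-447) with a His tag, expressed in E. coli, biotinylated and coupled to streptavidin-allophycocyanin. A biotinylated SRC1 peptide (aa 675-699) was coupled to streptavidin-europium. Final concentrations: 10 nM protein and peptide in pH 7.5 MOPS buffer, compound 1 nM–100 µM. Incubated 2-4 h at room temperature; time-resolved FRET read at 665 nm. Efficacy is the maximal fluorescence increase relative to 24(S),25-epoxycholesterol.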

[3] = biological target: T2, Oxysterols receptor LXR-alpha (Homo sapiens); assay: Tested for its ability to activate Liver X receptor-alpha expressed as Relative efficacy determined by maximal increase in relative fluorescence in LiSA by 100 uM
Procedure, shortened: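 TR-FRET ligand-sensing assay of SRC1 peptide recruitment to biotinylated human LXRα LBD (aa 183-447, E. coli), 10 nM each in MOPS/NaF buffer pH 7.5. Run at room temperature for 2-4 h, read at 665 nm. Relative efficacy is the maximal increase in relative fluorescence compared with 24(S),25-epoxycholesterol. Compounds tested up to 100 µM.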

[4] = biological target: T1, Oxysterols receptor LXR-alpha; assay: Binding affinity towards LXR alpha receptor was determined in a competition binding assay

Row | Compound | EC50 [1] | RE [2] | RE [3] | Ki [4]
1 | C[C@H](CCC(=O)O)[C@H]1CC[C@H]2[C@@H]3CC=C4C[C@@H](O)CC[C@]4(C)[C@H]3CC[C@]12C | 3000 nM | 0.2 | – | –
2 | CC(C)C(=O)NC[C@@H](C)[C@H]1CC[C@H]2[C@@H]3CC=C4C[C@@H](O)CC[C@]4(C)[C@H]3CC[C@]12C | – | < 0.1 | – | –
3 | C[C@H](CCC(=O)N(C)C)[C@H]1CC[C@H]2[C@@H]3CC=C4C[C@@H](O)CC[C@]4(C)[C@H]3CC[C@]12C | 170 nM | 1.4 | – | –
4 | CC(C)[C@@H](O)CC[C@@H](C)[C@H]1CC[C@H]2[C@@H]3CC=C4C[C@@H](O)CC[C@]4(C)[C@H]3CC[C@]12C | 130 nM | 1 | – | –
5 | C[C@@H](CO)CCC[C@@H](C)[C@H]1CC[C@H]2[C@@H]3CC=C4C[C@@H](O)CC[C@]4(C)[C@H]3CC[C@]12C | 250 nM | 0.3 | – | –
6 | C[C@H](CNC(=O)N(C)C)[C@H]1CC[C@H]2[C@@H]3CC=C4C[C@@H](O)CC[C@]4(C)[C@H]3CC[C@]12C | – | < 0.1 | – | –
7 | CC(C)[C@H](O)CC[C@@H](C)[C@H]1CC[C@H]2[C@@H]3CC=C4C[C@@H](O)CC[C@]4(C)[C@H]3CC[C@]12C | 220 nM | 0.85 | – | –
8 | CNC(=O)CC[C@@H](C)[C@H]1CC[C@H]2[C@@H]3CC=C4C[C@@H](O)CC[C@]4(C)[C@H]3CC[C@]12C | 720 nM | 0.55 | – | –
9 | CC(C)CC[C@@H](O)[C@@H](C)[C@H]1CC[C@H]2[C@@H]3CC=C4C[C@@H](O)CC[C@]4(C)[C@H]3CC[C@]12C [22(R)-HYDROXYCHOLESTEROL] | 325 nM | 0.85 | – | –
10 | CC(C)CCC[C@@H](C)[C@H]1CC[C@H]2[C@@H]3CC=C4C[C@@H](O)CC[C@]4(C)[C@H]3CC[C@]12C | – | < 0.1 | – | –
11 | CC(C)C[C@H](O)C[C@@H](C)[C@H]1CC[C@H]2[C@@H]3CC=C4C[C@@H](O)CC[C@]4(C)[C@H]3CC[C@]12C | 5900 nM | 0.7 | – | –
12 | CC(C)C(=O)CC[C@@H](C)[C@H]1CC[C@H]2[C@@H]3CC=C4C[C@@H](O)CC[C@]4(C)[C@H]3CC[C@]12C | 180 nM | 1.3 | – | –
13 | C[C@H](C[C@@H](CO)C(C)(C)O)[C@H]1CC[C@H]2[C@@H]3CC=C4C[C@@H](O)CC[C@]4(C)[C@H]3CC[C@]12C | – | < 0.1 | – | –
14 | CC(C)CCC[C@](C)(O)[C@H]1CC[C@H]2[C@@H]3CC=C4C[C@@H](O)CC[C@]4(C)[C@H]3CC[C@@]21C | 470 nM | 1 | – | –
15 | COC(=O)CC[C@@H](C)[C@H]1CC[C@H]2[C@@H]3CC=C4C[C@@H](O)CC[C@]4(C)[C@H]3CC[C@]12C | 105 nM | 1.1 | – | –
16 | CC(C)CC[C@H](O)[C@@H](C)[C@H]1CC[C@H]2[C@@H]3CC=C4C[C@@H](O)CC[C@]4(C)[C@H]3CC[C@]12C | – | – | < 0.1 | 180 nM
17 | CC(C)C[C@@H](O)C[C@@H](C)[C@H]1CC[C@H]2[C@@H]3CC=C4C[C@@H](O)CC[C@]4(C)[C@H]3CC[C@]12C | – | < 0.1 | – | –
18 | C[C@H](CC[C@@H]1OC1(C)C)[C@H]1CC[C@H]2[C@@H]3CC=C4C[C@@H](O)CC[C@]4(C)[C@H]3CC[C@]12C [24(S),25-EPOXYCHOLESTEROL] | 460 nM | 1 | – | –
19 | C[C@H](CC[C@H]1OC1(C)C)[C@H]1CC[C@H]2[C@@H]3CC=C4C[C@@H](O)CC[C@]4(C)[C@H]3CC[C@]12C | 670 nM | 1 | – | –
20 | C[C@H](CCCC(C)(C)O)[C@H]1CC[C@H]2[C@@H]3CC=C4C[C@@H](O)CC[C@]4(C)[C@H]3CC[C@]12C | 1160 nM | 0.35 | – | –
